From ChEMBL document CHEMBL3525967, “In vitro glucuronidation of the antibacterial triclocarban and its oxidative metabolites” (Drug Metab Dispos, 2012)

How the values were obtained:
[1] = Drug level in Swiss webster mouse urine treated with triclocarban at 5 mg/kg, po by LC-MS analysis; format: ADME, organism-based; design: dose 5 mg/kg, route oral; conditions: in vivo
Outline: (§1)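 TCC given by oral gavage as 1 mg/mL in 20/80 DMSO/PEG400, at 1 mg/kg (rats) or 5 mg/kg (mice). Animals in metabolic cages (mice two per cage, rats singly), blank urine taken 24 h before dosing. Urine collected 0-24 h and 24-48 h and analysed by online-LC-MS.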

[2] = Drug level in Sprague-Dawley rat urine treated with triclocarban at 1 mg/kg, po by LC-MS analysis; format: ADME, organism-based; design: dose 1 mg/kg, route oral; conditions: in vivo; outline: as §1
[3] = Drug metabolism in microsomes (unknown origin) assessed as retention time treated with 10 uM triclocarban by LC-UV-MS method; format: ADME, Microsome
Liver microsome [4] = test: Drug metabolism in Sprague-Dawley rat liver microsomes assessed as retention time treated with 6-hydroxy-triclocarban by LC-UV-MS method in presence of UDPGA; format: ADME
[5] = Drug excretion in human urine assessed as retention time treated with triclocarban by LC-UV-MS method; format: ADME
[6] = Drug level in cynomolgus monkey liver microsomes treated with triclocarban incubated for 5 mins prior to UDPGA addition measured after 30 mins by LC-UV-ESI-MS/MS analysis; format: ADME, Macaca fascicularis; conditions: 0.5 h
Outline: (§2)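 Microsomes or Sf-9 Supersomes (5 µg protein in 200 µL 100 mM potassium phosphate pH 7.4) pre-treated with alamethicin on ice 15 min; substrate 10 µM final (2% DMSO), MgCl2 and saccharolactone 10 mM each; 5 min preincubation at 37 °C, then UDPGA to start. Samples taken at 5, 10, 15, 30 min (or 2, 5, 10, 15 min) into ACN with internal standard; LC-UV-ESI-MS/MS.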

[7] = biological target: T1, UDP-glucuronosyltransferase 1A9 (Homo sapiens, UniProt O60656); test: Activity of human UGT1A9 expressed in baculovirus infected insect sf9 cells assessed as enzyme-mediated drug metabolism treated with triclocarban incubated for 5 mins prior to UDPGA addition measured after 30 mins by LC-ESI-MS analysis; format: ADME; conditions: sf9, 0.5 h; outline: as §2
T1 sequence (O60656 whole entry): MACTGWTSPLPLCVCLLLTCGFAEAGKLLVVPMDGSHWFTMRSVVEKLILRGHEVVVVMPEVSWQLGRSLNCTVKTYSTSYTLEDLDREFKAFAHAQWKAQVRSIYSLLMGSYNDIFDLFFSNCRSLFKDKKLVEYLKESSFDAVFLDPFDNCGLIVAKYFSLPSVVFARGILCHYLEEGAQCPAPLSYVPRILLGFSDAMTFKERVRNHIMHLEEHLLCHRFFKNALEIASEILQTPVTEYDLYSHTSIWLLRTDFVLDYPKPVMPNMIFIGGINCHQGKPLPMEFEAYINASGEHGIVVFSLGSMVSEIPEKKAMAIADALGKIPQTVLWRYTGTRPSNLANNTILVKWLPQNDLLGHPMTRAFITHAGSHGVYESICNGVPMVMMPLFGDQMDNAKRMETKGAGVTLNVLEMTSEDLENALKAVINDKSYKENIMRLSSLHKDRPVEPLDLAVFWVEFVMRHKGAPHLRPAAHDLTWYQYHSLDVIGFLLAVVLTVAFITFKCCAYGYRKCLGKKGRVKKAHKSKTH

[8] = Drug level in human kidney microsomes treated with triclocarban incubated for 5 mins prior to UDPGA addition measured after 30 mins by LC-UV-ESI-MS/MS analysis; format: ADME; conditions: 0.5 h; outline: as §2
Liver microsome [9] = test: Drug level in human liver microsomes treated with triclocarban incubated for 5 mins prior to UDPGA addition measured after 30 mins by LC-UV-ESI-MS/MS analysis; format: ADME; conditions: 0.5 h; outline: as §2
Liver = test: Drug level in B6C3F1 mouse liver microsomes treated with triclocarban incubated for 5 mins prior to UDPGA addition measured after 30 mins by LC-UV-ESI-MS/MS analysis; format: ADME; conditions: 0.5 h; outline: as §2

| Drug metabolism [1] | Drug metabolism [2] | Retention_time [3] | Retention_time (Liver microsome [4]) | Retention_time [5] | Drug metabolism [6] | Drug metabolism [7] | Drug metabolism [8] | Drug metabolism (Liver microsome [9]) | Drug metabolism (Liver) | Compound |
| --- | --- | --- | --- | --- | --- | --- | --- | --- | --- | --- |
| metabolite_detected | metabolite_detected |  | 2.26 min |  |  |  |  |  |  | O=C(Nc1ccc(Cl)c(Cl)c1)Nc1ccc(Cl)c(OC2O[C@H](C(=O)O)[C@@H](O)[C@H](O)[C@H]2O)c1 (stereo not given in full) |
|  |  | 3.46 min |  |  |  |  |  |  |  | O=C(Nc1ccc(Cl)c(Cl)c1)Nc1ccc(Cl)cc1OS(=O)(=O)O |

The remaining lines, values behind:

| Compound | Drug metabolism [1] | Drug metabolism [2] | Retention_time [3] | Retention_time (Liver microsome [4]) | Retention_time [5] | Drug metabolism [6] | Drug metabolism [7] | Drug metabolism [8] | Drug metabolism (Liver microsome [9]) | Drug metabolism (Liver) |
| --- | --- | --- | --- | --- | --- | --- | --- | --- | --- | --- |
| O=C(Nc1ccc(Cl)c(Cl)c1)Nc1ccc(Cl)cc1OC1O[C@H](C(=O)O)[C@@H](O)[C@H](O)[C@H]1O (stereo not given in full) | metabolite_detected | metabolite_detected | 2.5 min |  |  |  |  |  |  |  |
| O=C(Nc1ccc(Cl)cc1)Nc1cc(Cl)c(Cl)cc1OC1O[C@H](C(=O)O)[C@@H](O)[C@H](O)[C@H]1O (stereo not given in full) | metabolite_detected | metabolite_detected |  | 2.51 min |  |  |  |  |  |  |
| O=C(O)[C@H]1OC(N(C(=O)Nc2ccc(Cl)cc2)c2ccc(Cl)c(Cl)c2)[C@H](O)[C@@H](O)[C@@H]1O (stereo not given in full) | metabolite_detected |  |  |  | 1.97 min | metabolite_detected | metabolite_detected | metabolite_detected | metabolite_detected | metabolite_detected |
| O=C(O)[C@H]1OC(N(C(=O)Nc2ccc(Cl)c(Cl)c2)c2ccc(Cl)cc2)[C@H](O)[C@@H](O)[C@@H]1O (stereo not given in full) | metabolite_detected |  |  |  | 2.07 min | metabolite_detected | metabolite_detected | metabolite_detected | metabolite_detected | metabolite_detected |
| O=C(Nc1ccc(Cl)cc1)Nc1ccc(Cl)cc1 |  |  | 4.36 min |  |  |  |  |  |  |  |
